Results from ChEMBL document CHEMBL1129790 (J Med Chem, 1996).
pEC50, pIC50: −log10 of the molar value.

Key:
[1] = molecular target: Glutamate receptor ionotropic, AMPA (Rattus norvegicus, UniProt P19490+P19491+P19492+P19493); assay: Affinity against Ionotropic glutamate receptor AMPA using [3H]AMPA in selective radioligand binding assay; assay type: protein-complex assay
Method in brief: (§1)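 Displacement of the ionotropic radioligands ([3H]CGS19755 for NMDA, [3H]AMPA for AMPA, [3H]kainate for kainate sites) in rat forebrain membranes in vitro. Compounds were tested up to 100 μM, with IC50 as the read-out.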

[2] = molecular target: Glutamate receptor ionotropic, kainate; assay: Affinity value against Ionotropic glutamate receptor kainate using [3H]-kainic acid in selective radioligand binding assay.; assay type: protein-complex assay; method in brief: as §1
[3] = In vitro ability to displace [3H]glutamate binding to metabotropic glutamate receptors in rat forebrain membranes; assay type: cell membranes, Membrane
Method in brief: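 Radioligand displacement of ACPD-sensitive [3H]glutamate binding to metabotropic glutamate receptors in rat forebrain membranes in vitro. IC50 is reported as mean ± error.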

[4] = molecular target: Glutamate NMDA receptor; assay: Affinity value against N-methyl-D-aspartate (NMDA) receptor using [3H]-CGS- 19755 in glutamate radioligand binding assay.; assay type: protein-complex assay
Method in brief: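 Displacement of the ionotropic radioligands ([3H]CGS19755 for NMDA, [3H]AMPA for AMPA, [3H]kainate for kainate sites) in rat forebrain membranes in vitro.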

[5] = species: Rattus norvegicus; assay: Inhibition of forskolin-stim cAMP formation in cross-chopped slices of the adult rat cerebral cortex.; assay type: functional
[6] = species: Rattus norvegicus; assay: Augmentation of AMPA-induced excitation after Microelectrophoretic application to intact rat spinal neuron; assay type: functional
Method in brief: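 Female Wistar rats (200–230 g) under pentobarbitone Na (60 mg/kg ip initially, supplemented ip as needed) with lumbar laminectomy. A seven-barrel glass microelectrode in spinal gray matter recorded single-neuron firing during timed intermittent AMPA ejection (barrel 10 mM in 200 mM NaCl, pH 7.4). Agonists (barrel 25 mM in 175 mM NaCl, pH 7.4) were ejected in varied order across cells. Response reported as % increase over control, mean ± SEM.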

[7] = test system: Mus musculus; assay: Dose dependent blocking of limbic seizures induced by compound 1 by systemically administrating intraperitoneally
[8] = species: Rattus norvegicus; assay: Stimulation of [3H]IP (tritiated inositol monophosphate) formation in cross-chopped slices of the neonata rat cerebral cortex.; assay type: functional

SMILES	pIC50 [1]	pIC50 [2]	pIC50 [3]	pIC50 [4]	pEC50 [5]	Increase [6] [%]	EC50 [7] [mg/kg]	pEC50 [8]
N[C@@]1(C(=O)O)CC[C@@H](C(=O)O)C1	< 4.00	< 4.00	4.99	< 4.00	5.09	95		4.56
N[C@@]1(C(=O)O)CN[C@H](C(=O)O)C1	< 4.00	< 4.00	< 4.00	4.62				

Continued, in another order:

pIC50 [1]	pIC50 [2]	pIC50 [3]	pIC50 [4]	SMILES	pEC50 [5]	Increase [6] [%]	EC50 [7] [mg/kg]	pEC50 [8]
< 4.00	< 4.00	5.19	< 4.00	N[C@@]1(C(=O)O)CN[C@@H](C(=O)O)C1	4.84	52	271	
< 4.00	< 4.00	< 4.00		N[C@]1(C(=O)O)CN[C@@H](C(=O)O)C1				
< 4.00	< 4.00	< 4.00	< 4.00	N[C@]1(C(=O)O)CN[C@H](C(=O)O)C1				
